Measured values reported in ChEMBL document CHEMBL1926550, “Synthesis and antibacterial activity of naphthyridone derivatives containing mono/difluoro-methyloxime pyrrolidine scaffolds” (2012).
≈ marks a conversion by molar mass, not a printed value.

Experiments:
Assay type in all cases: functional
Escherichia coli [1] = assay: Antibacterial activity against Escherichia coli 10-1 after 18 hrs by two fold serial dilution method; details: 10-1, 18 h
Summary of the method: (§1)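 Agar two-fold serial dilution in melted Mueller-Hinton agar, final concentrations 128 down to 0.008 μg/mL. Plates inoculated with 10⁴ cfu and incubated at 35 °C for 18 h. MIC taken as the lowest concentration giving no visible growth on the plate.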

Escherichia coli [2] = assay: Antibacterial activity against Escherichia coli 10-2 after 18 hrs by two fold serial dilution method; details: 10-2, 18 h; summary of the method: as §1
Escherichia coli [3] = assay: Antibacterial activity against Escherichia coli 10-3 after 18 hrs by two fold serial dilution method; details: 10-3, 18 h; summary of the method: as §1
Klebsiella pneumoniae [4] = assay: Antibacterial activity against Klebsiella pneumoniae 09-2 after 18 hrs by two fold serial dilution method; details: 09-2, 18 h; summary of the method: as §1
Klebsiella pneumoniae [5] = assay: Antibacterial activity against Klebsiella pneumoniae 10-1 after 18 hrs by two fold serial dilution method; details: 10-1, 18 h; summary of the method: as §1
Klebsiella pneumoniae [6] = assay: Antibacterial activity against Klebsiella pneumoniae 10-3 after 18 hrs by two fold serial dilution method; details: 10-3, 18 h; summary of the method: as §1
Pseudomonas aeruginosa [7] = assay: Antibacterial activity against Pseudomonas aeruginosa ATCC 27853 after 18 hrs by two fold serial dilution method; details: ATCC 27853, 18 h; summary of the method: as §1
Pseudomonas aeruginosa [8] = assay: Antibacterial activity against Pseudomonas aeruginosa 10-1 after 18 hrs by two fold serial dilution method; details: 10-1, 18 h; summary of the method: as §1
Pseudomonas aeruginosa [9] = assay: Antibacterial activity against Pseudomonas aeruginosa 10-2 after 18 hrs by two fold serial dilution method; details: 10-2, 18 h; summary of the method: as §1
Pseudomonas aeruginosa [10] = assay: Antibacterial activity against Pseudomonas aeruginosa 10-3 after 18 hrs by two fold serial dilution method; details: 10-3, 18 h; summary of the method: as §1
Staphylococcus aureus [11] = assay: Ratio of ciprofloxacin MIC to compound MIC for methicillin-resistant Staphylococcus aureus 10-2
Staphylococcus aureus [12] = assay: Ratio of gemifloxacin MIC to compound MIC for methicillin-resistant Staphylococcus aureus 10-2
Staphylococcus aureus [13] = assay: Ratio of moxifloxacin MIC to compound MIC for methicillin-resistant Staphylococcus aureus 10-2
Enterococcus faecalis [14] = assay: Ratio of ciprofloxacin MIC to compound MIC for Enterococcus faecalis 09-2
Enterococcus faecalis [15] = assay: Ratio of gemifloxacin MIC to compound MIC for Enterococcus faecalis 09-2
Enterococcus faecalis [16] = assay: Ratio of moxifloxacin MIC to compound MIC for Enterococcus faecalis 09-2
Enterococcus faecium [17] = assay: Antibacterial activity against Enterococcus faecium 09-1 after 18 hrs by two fold serial dilution method; details: 09-1, 18 h; summary of the method: as §1
Staphylococcus aureus [18] = assay: Antibacterial activity against Staphylococcus aureus ATCC 25923 after 18 hrs by two fold serial dilution method; details: ATCC 25923, 18 h; summary of the method: as §1
Staphylococcus aureus [19] = assay: Antibacterial activity against methicillin-resistant Staphylococcus aureus 10-1 after 18 hrs by two fold serial dilution method; details: 10-1, 18 h
Summary of the method: (§2)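 Agar two-fold serial dilution in melted Mueller-Hinton agar, 128 to 0.008 μg/mL. Plates inoculated with 10⁴ cfu, incubated 35 °C for 18 h. MIC taken as lowest concentration giving no visible growth on the plate.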

Staphylococcus aureus [20] = assay: Antibacterial activity against methicillin-resistant Staphylococcus aureus 10-2 after 18 hrs by two fold serial dilution method; details: 10-2, 18 h; summary of the method: as §2
Staphylococcus aureus [21] = assay: Antibacterial activity against methicillin-resistant Staphylococcus aureus 10-3 after 18 hrs by two fold serial dilution method; details: 10-3, 18 h; summary of the method: as §2
Staphylococcus aureus [22] = assay: Antibacterial activity against methicillin-resistant Staphylococcus aureus 10-4 after 18 hrs by two fold serial dilution method; details: 10-4, 18 h; summary of the method: as §2
Staphylococcus aureus [23] = assay: Antibacterial activity against methicillin-sensitive Staphylococcus aureus 10-1 after 18 hrs by two fold serial dilution method; details: 10-1, 18 h; summary of the method: as §1
Staphylococcus aureus [24] = assay: Antibacterial activity against methicillin-sensitive Staphylococcus aureus 10-2 after 18 hrs by two fold serial dilution method; details: 10-2, 18 h; summary of the method: as §1
Staphylococcus aureus [25] = assay: Antibacterial activity against methicillin-sensitive Staphylococcus aureus 10-3 after 18 hrs by two fold serial dilution method; details: 10-3, 18 h; summary of the method: as §1
Staphylococcus aureus [26] = assay: Antibacterial activity against methicillin-sensitive Staphylococcus aureus 10-4 after 18 hrs by two fold serial dilution method; details: 10-4, 18 h; summary of the method: as §1
Staphylococcus aureus [27] = assay: Antibacterial activity against methicillin-sensitive Staphylococcus aureus 10-5 after 18 hrs by two fold serial dilution method; details: 10-5, 18 h; summary of the method: as §1
Staphylococcus aureus [28] = assay: Antibacterial activity against methicillin-sensitive Staphylococcus aureus 10-6 after 18 hrs by two fold serial dilution method; details: 10-6, 18 h; summary of the method: as §1
[29] = system: Staphylococcus epidermidis; assay: Antibacterial activity against methicillin-resistant Staphylococcus epidermidis 10-1 after 18 hrs by two fold serial dilution method; details: 10-1, 18 h; summary of the method: as §2
[30] = system: Staphylococcus epidermidis; assay: Antibacterial activity against methicillin-resistant Staphylococcus epidermidis 10-2 after 18 hrs by two fold serial dilution method; details: 10-2, 18 h; summary of the method: as §2
[31] = system: Staphylococcus epidermidis; assay: Antibacterial activity against methicillin-sensitive Staphylococcus epidermidis 10-1 after 18 hrs by two fold serial dilution method; details: 10-1, 18 h; summary of the method: as §1
[32] = system: Staphylococcus epidermidis; assay: Antibacterial activity against methicillin-sensitive Staphylococcus epidermidis 10-2 after 18 hrs by two fold serial dilution method; details: 10-2, 18 h; summary of the method: as §1
Streptococcus pneumoniae = assay: Antibacterial activity against Streptococcus pneumoniae 10-1 after 18 hrs by two fold serial dilution method; details: 10-1, 18 h; summary of the method: as §1
Enterococcus faecium [33] = assay: Antibacterial activity against Enterococcus faecium 09-2 after 18 hrs by two fold serial dilution method; details: 09-2, 18 h; summary of the method: as §1
Enterococcus faecium [34] = assay: Antibacterial activity against Enterococcus faecium 09-3 after 18 hrs by two fold serial dilution method; details: 09-3, 18 h; summary of the method: as §1
Enterococcus faecium [35] = assay: Antibacterial activity against Enterococcus faecium 09-4 after 18 hrs by two fold serial dilution method; details: 09-4, 18 h; summary of the method: as §1
Enterococcus faecium [36] = assay: Antibacterial activity against Enterococcus faecium 09-5 after 18 hrs by two fold serial dilution method; details: 09-5, 18 h; summary of the method: as §1
Enterococcus faecium [37] = assay: Antibacterial activity against Enterococcus faecium 09-6 after 18 hrs by two fold serial dilution method; details: 09-6, 18 h; summary of the method: as §1
Enterococcus faecalis [38] = assay: Antibacterial activity against Enterococcus faecalis 09-1 after 18 hrs by two fold serial dilution method; details: 09-1, 18 h; summary of the method: as §1
Enterococcus faecalis [39] = assay: Antibacterial activity against Enterococcus faecalis 09-2 after 18 hrs by two fold serial dilution method; details: 09-2, 18 h; summary of the method: as §1
Escherichia coli [40] = assay: Antibacterial activity against Escherichia coli ATCC 25922 after 18 hrs by two fold serial dilution method; details: ATCC 25922, 18 h; summary of the method: as §1
Escherichia coli [41] = assay: Antibacterial activity against Escherichia coli 09-1 after 18 hrs by two fold serial dilution method; details: 09-1, 18 h; summary of the method: as §1
Escherichia coli [42] = assay: Antibacterial activity against Escherichia coli 09-2 after 18 hrs by two fold serial dilution method; details: 09-2, 18 h; summary of the method: as §1
Escherichia coli [43] = assay: Antibacterial activity against Escherichia coli 09-3 after 18 hrs by two fold serial dilution method; details: 09-3, 18 h; summary of the method: as §1

CC1(CN)CN(c2nc3c(cc2F)c(=O)c(C(=O)O)cn3C2CC2)C/C1=N\OCF (racemic)
MIC (Escherichia coli [1]): 64 µg/mL (≈ 152 µM) | MIC (Escherichia coli [2]): 0.125 µg/mL (≈ 0.297 µM) | MIC (Escherichia coli [3]): 32 µg/mL (≈ 75.9 µM) | MIC (Klebsiella pneumoniae [4]): 128 µg/mL (≈ 304 µM) | MIC (Klebsiella pneumoniae [5]): 0.015 µg/mL (≈ 0.0356 µM) | MIC (Klebsiella pneumoniae [6]): 0.125 µg/mL (≈ 0.297 µM) | MIC (Pseudomonas aeruginosa [7]): 0.125 µg/mL (≈ 0.297 µM) | MIC (Pseudomonas aeruginosa [8]): 8 ng/mL (≈ 0.019 µM) | MIC (Pseudomonas aeruginosa [9]): 16 µg/mL (≈ 38 µM) | MIC (Pseudomonas aeruginosa [10]): 4 µg/mL (≈ 9.49 µM) | Ratio (Staphylococcus aureus [11]): 64 | Ratio (Staphylococcus aureus [12]): 2 | Ratio (Staphylococcus aureus [13]): 32 | Ratio (Enterococcus faecalis [14]): 64 | Ratio (Enterococcus faecalis [15]): 4 | Ratio (Enterococcus faecalis [16]): 16 | MIC (Enterococcus faecium [17]): 16 µg/mL (≈ 38 µM) | MIC (Staphylococcus aureus [18]): 8 ng/mL (≈ 0.019 µM) | MIC (Staphylococcus aureus [19]): 4 µg/mL (≈ 9.49 µM) | MIC (Staphylococcus aureus [20]): 0.25 µg/mL (≈ 0.593 µM) | MIC (Staphylococcus aureus [21]): 4 µg/mL (≈ 9.49 µM) | MIC (Staphylococcus aureus [22]): 4 µg/mL (≈ 9.49 µM) | MIC (Staphylococcus aureus [23]): 0.06 µg/mL (≈ 0.142 µM) | MIC (Staphylococcus aureus [24]): 1 µg/mL (≈ 2.37 µM) | MIC (Staphylococcus aureus [25]): 0.25 µg/mL (≈ 0.593 µM) | MIC (Staphylococcus aureus [26]): 0.06 µg/mL (≈ 0.142 µM) | MIC (Staphylococcus aureus [27]): 0.03 µg/mL (≈ 0.0712 µM) | MIC (Staphylococcus aureus [28]): 0.125 µg/mL (≈ 0.297 µM) | MIC [29]: 1 µg/mL (≈ 2.37 µM) | MIC [30]: 0.5 µg/mL (≈ 1.19 µM) | MIC [31]: 8 µg/mL (≈ 19 µM) | MIC [32]: 64 µg/mL (≈ 152 µM) | MIC (Streptococcus pneumoniae): 0.5 µg/mL (≈ 1.19 µM) | MIC (Enterococcus faecium [33]): 16 µg/mL (≈ 38 µM) | MIC (Enterococcus faecium [34]): 8 µg/mL (≈ 19 µM) | MIC (Enterococcus faecium [35]): 0.06 µg/mL (≈ 0.142 µM) | MIC (Enterococcus faecium [36]): 16 µg/mL (≈ 38 µM) | MIC (Enterococcus faecium [37]): 0.06 µg/mL (≈ 0.142 µM) | MIC (Enterococcus faecalis [38]): 4 µg/mL (≈ 9.49 µM) | MIC (Enterococcus faecalis [39]): 1 µg/mL (≈ 2.37 µM) | MIC (Escherichia coli [40]): 8 ng/mL (≈ 0.019 µM) | MIC (Escherichia coli [41]): 64 µg/mL (≈ 152 µM) | MIC (Escherichia coli [42]): > 128 µg/mL | MIC (Escherichia coli [43]): 32 µg/mL (≈ 75.9 µM)
